# Source: PMC8942385 (Medicinal chemistry research : an international journal for …, 2021)
# “Also recorded” adds a separate entry of the source. Where two headings read alike, the source gives them in different places.
# What was measured:
# [1] = molecular target: D1R (Homo sapiens, UniProt P21728); assay: PDSP radioligand binding, D1; conditions: for inhibition at 10 µM: read-out: Binding, D1: inhibition threshold class
# In short: (§1)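 Radioligand competition binding run by NIMH-PDSP. Radioligands: [3H]8-OH-DPAT (5-HT1AR), [3H]Ketanserin (5-HT2AR), [3H]LSD (5-HT2BR), [3H]SCH23390 (D1R, D5R), [3H]N-Methylspiperone (D2R, D3R, D4R). […] Ki given as mean ± SEM of at least 3 independent assays, each in triplicate.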
# [2] = molecular target: 5-HT2BR (Homo sapiens, UniProt P41595); assay: PDSP radioligand binding, 5-HT2BR; conditions: [3H]LSD
# In short: as §1
# [3] = molecular target: D3R (Homo sapiens, UniProt P35462); assay: PDSP radioligand binding, D3; conditions: for Ki: Binding affinity constant Ki, D3, [3H]N-Methylspiperone
# In short: as §1
# [4] = molecular target: D2R (Homo sapiens, UniProt P14416); assay: PDSP radioligand binding, D2
# In short: as §1
# [5] = molecular target: NET (Homo sapiens, UniProt P23975); assay: PDSP radioligand binding, NET; conditions: for Binding, NET: inhibition threshold class: [3H]Nisoxetine, 10 μM concentration
# [6] = molecular target: T1, 5-HT7R (Homo sapiens, UniProt P34969); assay: PDSP radioligand binding, 5-HT7R
# [7] = Configurational stability of separated enantiomers; type: physicochemical; conditions: after chiral HPLC separation
# [8] = molecular target: DAT (Homo sapiens, UniProt Q01959); assay: PDSP radioligand binding, DAT; conditions: for Binding, DAT: inhibition threshold class: [3H]WIN35428, 10 μM concentration
# [9] = molecular target: T2, SERT (Homo sapiens, UniProt P31645); assay: PDSP radioligand binding, SERT; conditions: for Binding, SERT: inhibition threshold class: [3H]Citalopram, 10 μM concentration
# [10] = molecular target: T1, 5-HT7R; assay: GPCR Tango assay, β-arrestin recruitment; type: cell-based
# [11] = molecular target: D5R (Homo sapiens, UniProt P21918); assay: PDSP radioligand binding, D5; conditions: for inhibition at 10 µM: read-out: Binding, D5: inhibition threshold class
# In short: as §1
# [12] = molecular target: T3, D4R (Homo sapiens, UniProt P21917); assay: PDSP radioligand binding, D4
# T3 sequence (P21917 1-419): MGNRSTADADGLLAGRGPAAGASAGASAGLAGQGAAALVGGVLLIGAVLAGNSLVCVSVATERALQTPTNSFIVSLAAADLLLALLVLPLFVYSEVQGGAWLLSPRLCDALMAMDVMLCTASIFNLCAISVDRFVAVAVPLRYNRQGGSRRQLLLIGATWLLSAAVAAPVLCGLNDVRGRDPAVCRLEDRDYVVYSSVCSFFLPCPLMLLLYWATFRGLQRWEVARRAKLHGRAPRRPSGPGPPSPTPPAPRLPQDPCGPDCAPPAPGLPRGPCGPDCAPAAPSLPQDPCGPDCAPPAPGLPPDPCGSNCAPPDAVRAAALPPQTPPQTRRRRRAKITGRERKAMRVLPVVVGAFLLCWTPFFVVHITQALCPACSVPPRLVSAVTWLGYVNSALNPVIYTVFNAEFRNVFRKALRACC
# In short: as §1
# [13] = molecular target: T4, 5-HT2CR (Homo sapiens, UniProt P28335); assay: PDSP radioligand binding, 5-HT2CR
# T4 sequence (P28335 33-458): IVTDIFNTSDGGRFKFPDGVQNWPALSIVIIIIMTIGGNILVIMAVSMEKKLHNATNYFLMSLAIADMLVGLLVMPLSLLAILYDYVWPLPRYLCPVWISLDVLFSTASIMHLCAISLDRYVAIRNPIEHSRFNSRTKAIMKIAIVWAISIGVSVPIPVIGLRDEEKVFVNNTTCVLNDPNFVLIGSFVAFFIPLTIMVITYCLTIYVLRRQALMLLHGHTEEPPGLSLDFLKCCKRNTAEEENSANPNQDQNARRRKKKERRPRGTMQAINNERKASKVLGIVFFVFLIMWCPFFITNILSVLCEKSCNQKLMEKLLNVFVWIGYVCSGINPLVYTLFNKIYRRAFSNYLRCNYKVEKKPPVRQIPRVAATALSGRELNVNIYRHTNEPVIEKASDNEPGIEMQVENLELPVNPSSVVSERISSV
# [14] = molecular target: 5-HT2AR (Homo sapiens, UniProt P28223); assay: PDSP radioligand binding, 5-HT2AR; conditions: [3H]Ketanserin
# In short: as §1
# [15] = molecular target: T5, h5-HT7A (Homo sapiens, UniProt P34969); assay: HEK-5-HT7A / cAMP functional assay; type: cell-based; conditions: agonist mode
# [16] = molecular target: T6, 5-HT1AR (Homo sapiens, UniProt P08908); assay: PDSP radioligand binding, 5-HT1AR; conditions: [3H]8-OH-DPAT
# T6 sequence (P08908 1-422): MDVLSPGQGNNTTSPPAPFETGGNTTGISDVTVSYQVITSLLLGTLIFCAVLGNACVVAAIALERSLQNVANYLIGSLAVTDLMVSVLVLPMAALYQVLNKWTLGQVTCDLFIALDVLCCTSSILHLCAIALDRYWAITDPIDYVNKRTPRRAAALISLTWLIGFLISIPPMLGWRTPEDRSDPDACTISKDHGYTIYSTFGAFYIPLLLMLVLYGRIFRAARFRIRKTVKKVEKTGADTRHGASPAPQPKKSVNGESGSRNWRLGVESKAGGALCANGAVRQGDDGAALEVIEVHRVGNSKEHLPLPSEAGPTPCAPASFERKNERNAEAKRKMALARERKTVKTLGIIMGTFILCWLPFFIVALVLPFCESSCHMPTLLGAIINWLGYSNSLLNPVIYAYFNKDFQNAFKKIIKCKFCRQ
# In short: as §1
# [17] = molecular target: T1, 5-HT7R; conditions: read-out: Binding affinity constant Ki, 5-HT7R; Table 1; cited from earlier work
# [18] = molecular target: T6, 5-HT1AR; conditions: read-out: Binding affinity constant Ki, 5-HT1AR; cited from earlier work
# [19] = molecular target: T2, SERT; conditions: 10 μM concentration; cited from earlier work
# [20] = molecular target: T5, h5-HT7A; conditions: cited from earlier work
# [21] = molecular target: T1, 5-HT7R; conditions: cited from earlier work
# [22] = [3H]SCH23390, 10 μM concentration
# [23] = mean ± SEM, min 3 assays in triplicate
# [24] = Binding affinity constant Ki, 5-HT1AR
# Sequence of NET (P23975 whole entry): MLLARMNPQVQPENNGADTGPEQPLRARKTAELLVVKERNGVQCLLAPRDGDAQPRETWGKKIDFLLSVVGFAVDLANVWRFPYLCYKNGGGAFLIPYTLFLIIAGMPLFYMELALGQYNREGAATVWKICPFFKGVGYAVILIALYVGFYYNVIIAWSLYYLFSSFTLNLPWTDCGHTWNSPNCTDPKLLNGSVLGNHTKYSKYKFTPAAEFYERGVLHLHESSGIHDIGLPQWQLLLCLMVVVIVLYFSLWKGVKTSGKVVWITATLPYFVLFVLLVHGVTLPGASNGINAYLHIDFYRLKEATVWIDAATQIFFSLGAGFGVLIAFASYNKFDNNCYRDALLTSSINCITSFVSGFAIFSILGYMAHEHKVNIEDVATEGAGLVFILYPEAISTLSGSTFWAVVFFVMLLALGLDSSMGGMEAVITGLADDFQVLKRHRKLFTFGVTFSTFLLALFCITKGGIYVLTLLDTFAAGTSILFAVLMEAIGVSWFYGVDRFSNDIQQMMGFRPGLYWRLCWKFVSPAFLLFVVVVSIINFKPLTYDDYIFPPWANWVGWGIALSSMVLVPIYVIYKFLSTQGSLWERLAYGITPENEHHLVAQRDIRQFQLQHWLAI
# Sequence of D5R (P21918 whole entry): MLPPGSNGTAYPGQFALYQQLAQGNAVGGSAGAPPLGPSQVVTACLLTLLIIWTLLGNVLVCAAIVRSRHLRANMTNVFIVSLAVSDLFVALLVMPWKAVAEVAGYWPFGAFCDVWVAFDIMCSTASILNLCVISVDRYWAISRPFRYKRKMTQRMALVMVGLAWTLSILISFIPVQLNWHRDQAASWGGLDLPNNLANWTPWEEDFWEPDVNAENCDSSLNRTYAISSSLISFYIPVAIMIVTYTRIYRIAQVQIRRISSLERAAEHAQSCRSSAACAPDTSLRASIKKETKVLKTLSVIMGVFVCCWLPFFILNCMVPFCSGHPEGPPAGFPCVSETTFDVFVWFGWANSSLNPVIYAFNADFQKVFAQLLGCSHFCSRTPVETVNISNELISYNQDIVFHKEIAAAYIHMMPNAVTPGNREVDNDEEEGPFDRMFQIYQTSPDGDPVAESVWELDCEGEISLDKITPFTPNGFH
# Sequence of 5-HT2AR (P28223 whole entry): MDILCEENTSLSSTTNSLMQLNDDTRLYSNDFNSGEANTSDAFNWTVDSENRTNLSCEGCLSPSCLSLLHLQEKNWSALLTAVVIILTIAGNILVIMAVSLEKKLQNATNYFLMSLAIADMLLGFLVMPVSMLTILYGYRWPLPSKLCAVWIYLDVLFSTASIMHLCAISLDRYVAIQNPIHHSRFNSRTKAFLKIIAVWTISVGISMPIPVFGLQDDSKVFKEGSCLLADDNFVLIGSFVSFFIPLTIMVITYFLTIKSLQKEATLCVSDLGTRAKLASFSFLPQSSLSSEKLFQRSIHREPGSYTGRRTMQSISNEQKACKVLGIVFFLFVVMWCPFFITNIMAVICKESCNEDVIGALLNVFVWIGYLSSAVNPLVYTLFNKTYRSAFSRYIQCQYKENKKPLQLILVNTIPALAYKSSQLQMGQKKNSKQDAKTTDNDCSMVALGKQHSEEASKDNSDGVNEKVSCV
# T2 sequence (P31645 whole entry, species assumed): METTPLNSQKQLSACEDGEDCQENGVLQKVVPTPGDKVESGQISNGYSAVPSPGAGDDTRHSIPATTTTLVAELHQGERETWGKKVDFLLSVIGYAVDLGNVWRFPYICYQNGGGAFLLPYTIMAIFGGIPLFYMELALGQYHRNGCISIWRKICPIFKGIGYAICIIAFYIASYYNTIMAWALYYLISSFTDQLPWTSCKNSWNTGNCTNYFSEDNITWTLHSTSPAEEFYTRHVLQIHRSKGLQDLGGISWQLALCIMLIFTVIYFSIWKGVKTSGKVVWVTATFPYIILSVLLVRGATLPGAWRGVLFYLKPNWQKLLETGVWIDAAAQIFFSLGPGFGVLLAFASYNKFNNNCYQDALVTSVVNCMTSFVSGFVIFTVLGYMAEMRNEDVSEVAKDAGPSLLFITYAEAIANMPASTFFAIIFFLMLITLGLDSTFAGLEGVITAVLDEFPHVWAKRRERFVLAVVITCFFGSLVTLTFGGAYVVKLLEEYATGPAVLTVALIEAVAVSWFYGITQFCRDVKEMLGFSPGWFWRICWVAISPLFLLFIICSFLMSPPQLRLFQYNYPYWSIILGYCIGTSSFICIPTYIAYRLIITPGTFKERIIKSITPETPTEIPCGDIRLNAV
# Sequence of D3R (P35462 whole entry): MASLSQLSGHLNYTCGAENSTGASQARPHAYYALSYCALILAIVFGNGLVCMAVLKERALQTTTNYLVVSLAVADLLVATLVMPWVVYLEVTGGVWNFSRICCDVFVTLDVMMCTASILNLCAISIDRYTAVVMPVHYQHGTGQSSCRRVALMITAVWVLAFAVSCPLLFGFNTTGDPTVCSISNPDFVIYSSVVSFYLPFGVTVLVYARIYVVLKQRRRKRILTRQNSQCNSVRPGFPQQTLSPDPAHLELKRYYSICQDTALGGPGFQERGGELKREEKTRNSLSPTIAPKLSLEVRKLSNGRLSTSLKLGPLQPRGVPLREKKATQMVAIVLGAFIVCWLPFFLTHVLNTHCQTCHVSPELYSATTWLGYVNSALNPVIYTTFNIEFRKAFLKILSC
# Sequence of 5-HT2BR (P41595 whole entry): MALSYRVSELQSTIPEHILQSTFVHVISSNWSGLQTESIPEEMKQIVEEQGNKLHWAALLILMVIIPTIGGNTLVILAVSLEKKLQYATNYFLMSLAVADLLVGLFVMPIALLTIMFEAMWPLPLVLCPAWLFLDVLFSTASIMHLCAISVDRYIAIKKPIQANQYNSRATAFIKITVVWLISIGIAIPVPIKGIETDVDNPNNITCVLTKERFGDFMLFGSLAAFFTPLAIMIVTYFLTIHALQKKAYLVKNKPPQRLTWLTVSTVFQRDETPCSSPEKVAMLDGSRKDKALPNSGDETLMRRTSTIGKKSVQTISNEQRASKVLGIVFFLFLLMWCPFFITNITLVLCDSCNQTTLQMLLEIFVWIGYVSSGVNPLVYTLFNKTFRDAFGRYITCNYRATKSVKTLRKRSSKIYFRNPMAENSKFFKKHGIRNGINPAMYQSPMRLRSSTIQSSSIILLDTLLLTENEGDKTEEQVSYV
# Sequence of DAT (Q01959 whole entry, species assumed): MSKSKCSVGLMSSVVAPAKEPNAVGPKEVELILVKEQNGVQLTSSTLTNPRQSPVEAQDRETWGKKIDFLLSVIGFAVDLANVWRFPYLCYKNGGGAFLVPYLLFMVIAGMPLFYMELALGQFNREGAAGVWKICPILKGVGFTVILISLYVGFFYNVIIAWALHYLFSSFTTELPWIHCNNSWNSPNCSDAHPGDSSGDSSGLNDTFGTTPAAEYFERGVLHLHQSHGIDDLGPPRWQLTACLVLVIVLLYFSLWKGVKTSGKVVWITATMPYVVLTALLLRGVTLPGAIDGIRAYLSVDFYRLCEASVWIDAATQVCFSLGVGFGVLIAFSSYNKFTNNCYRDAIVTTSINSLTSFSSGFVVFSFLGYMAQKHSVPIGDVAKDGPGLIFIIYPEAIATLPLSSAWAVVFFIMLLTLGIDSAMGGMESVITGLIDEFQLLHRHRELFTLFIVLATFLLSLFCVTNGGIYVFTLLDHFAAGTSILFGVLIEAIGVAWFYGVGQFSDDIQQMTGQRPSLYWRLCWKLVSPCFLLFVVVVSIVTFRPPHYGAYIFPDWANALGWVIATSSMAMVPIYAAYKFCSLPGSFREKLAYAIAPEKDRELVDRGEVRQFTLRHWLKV
# T1 sequence (P34969 whole entry): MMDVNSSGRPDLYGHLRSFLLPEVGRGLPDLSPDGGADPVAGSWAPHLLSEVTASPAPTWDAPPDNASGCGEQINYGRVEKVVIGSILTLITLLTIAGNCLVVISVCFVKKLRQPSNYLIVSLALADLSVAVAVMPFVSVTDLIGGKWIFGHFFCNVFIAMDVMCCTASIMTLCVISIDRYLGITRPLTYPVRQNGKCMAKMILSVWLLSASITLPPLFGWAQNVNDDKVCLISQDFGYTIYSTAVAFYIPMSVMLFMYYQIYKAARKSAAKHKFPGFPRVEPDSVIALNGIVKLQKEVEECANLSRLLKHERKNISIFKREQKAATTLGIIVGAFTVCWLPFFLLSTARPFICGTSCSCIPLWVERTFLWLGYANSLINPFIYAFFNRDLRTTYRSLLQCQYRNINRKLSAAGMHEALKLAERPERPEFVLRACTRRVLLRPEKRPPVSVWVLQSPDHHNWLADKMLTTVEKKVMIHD
# Sequence of D2R (P14416 whole entry): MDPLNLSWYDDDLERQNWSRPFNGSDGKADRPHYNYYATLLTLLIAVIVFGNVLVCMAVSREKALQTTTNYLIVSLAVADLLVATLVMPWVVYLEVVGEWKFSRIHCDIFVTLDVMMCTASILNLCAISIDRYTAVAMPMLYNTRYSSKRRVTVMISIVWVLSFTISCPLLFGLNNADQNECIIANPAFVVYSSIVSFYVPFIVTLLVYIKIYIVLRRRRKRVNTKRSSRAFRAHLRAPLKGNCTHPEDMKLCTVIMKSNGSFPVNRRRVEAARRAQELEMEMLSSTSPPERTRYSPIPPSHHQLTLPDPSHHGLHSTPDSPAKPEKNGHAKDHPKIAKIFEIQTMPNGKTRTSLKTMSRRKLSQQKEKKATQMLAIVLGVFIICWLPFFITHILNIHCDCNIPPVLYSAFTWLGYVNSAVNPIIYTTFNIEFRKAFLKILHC
structure (smiles),measurement,setting,value
"CC1(CCN2CCc3ccccc3C2)Cc2cc(Cl)ccc2C1=O (single isomer, unassigned; (-)) [Compound 2a, (−)-5-chloro-2-(2-(3,4-dihydroisoquinolin-2(1H)-yl)ethyl)-2-methyl-2,3-dihydro-1H-inden-1-one]","Binding, D1: inhibition threshold class",[1]; [22],MT (Missed threshold of 50% inhibition at 10 μM concentration)
same,"Binding affinity constant pKi ± SEM, 5-HT2BR",[2]; [23],6.48 ± 0.04
same,Ki,"[2]; read-out: Binding affinity constant Ki, 5-HT2BR",329 nM
same,"Binding, D3: inhibition threshold class",[3]; 10 μM concentration,MT (Missed threshold of 50% inhibition at 10 μM concentration)
same,"Binding, D2: inhibition threshold class",[4]; 10 μM concentration,MT (Missed threshold of 50% inhibition at 10 μM concentration)
same,"Binding, NET: inhibition threshold class",[5],MT (Missed threshold of 50% inhibition at 10 μM concentration)
same,Selectivity for 5-HT7R over 5-HT1AR,[6],~72 fold
same,"Binding affinity constant pKi ± SEM, 5-HT7R","[6]; Table 1, [3H]LSD, mean ± SEM, min 3 assays in triplicate",8.94 ± 0.06
same,5-HT7 Receptor Binding pKi,[6]; Table 3,8.7 ± 0.1
same,Ki,"[6]; read-out: 5-HT7 Receptor Binding Ki, Table 3",2.4 nM
same,Ki,"[6]; read-out: Binding affinity constant Ki, 5-HT7R, Table 1, [3H]LSD",1.2 nM
same,Racemization of separated enantiomers,[7],No racemization
same,"Binding, DAT: inhibition threshold class",[8],MT (Missed threshold of 50% inhibition at 10 μM concentration)
same,"Binding, SERT: inhibition threshold class",[9],MT (Missed threshold of 50% inhibition at 10 μM concentration)
same,β-arrestin Emax %,"[10]; agonist mode, Tango",78.7 ± 5.7%
same,β-arrestin Hill,"[10]; agonist mode, Tango",1.2 ± 0.1
same,β-arrestin pEC50,"[10]; agonist mode, Tango",8.4 ± 0.1
same,EC50,"[10]; read-out: β-arrestin EC50, agonist mode, Tango",3.98 nM
same,Times higher activity than 5-HT in the β-arrestin pathway,[10]; relative to 5-HT,over 31 times
same,"Binding, D5: inhibition threshold class",[11]; [22],MT (Missed threshold of 50% inhibition at 10 μM concentration)
same,"Binding affinity constant pKi ± SEM, D4","[12]; [3H]N-Methylspiperone, mean ± SEM, min 3 assays in triplicate",6.34 ± 0.07
same,Ki,"[12]; read-out: Binding affinity constant Ki, D4, [3H]N-Methylspiperone",457 nM
same,"Binding, 5-HT2CR: inhibition threshold class",[13]; 10 μM concentration,MT (Missed threshold of 50% inhibition at 10 μM concentration)
same,"Binding affinity constant pKi ± SEM, 5-HT2AR",[14]; [23],6.08 ± 0.06
same,Ki,"[14]; read-out: Binding affinity constant Ki, 5-HT2AR",834 nM
same,cAMP Hill,[15],1.3± 0.2
same,cAMP pEC50,[15],6.9±0.3
same,cAMP Emax %,[15]; normalized to maximal serotonin effect,82.8 ± 2.6%
same,EC50,[15]; read-out: cAMP EC50,126 nM
same,"Binding affinity constant pKi ± SEM, 5-HT1AR",[16]; [23],7.06±0.07
same,Ki,"[16]; read-out: Binding affinity constant Ki, 5-HT1AR",86.3 nM
Cc1nn(C)c(C)c1-c1cccc2c1CC[C@H](N(C)C)C2 [AS-19],Ki,[17],0.6 nM
same,Ki,[18],89.7 nM
"O=C1c2ccc(Cl)cc2CC1CCN1CCc2ccccc2C1 (stereo not drawn) [Compound 1c, 5-chloro-2-(2-(3,4-dihydroisoquinolin-2(1H)-yl)ethyl)-2,3-dihydro-1H-inden-1-one]",Racemization of separated enantiomers,[7],racemizes readily; also recorded: quickly reverted to the racemic mixture in a matter of hours
same,"Binding, SERT: inhibition threshold class",[19],MT (Missed threshold of 50% inhibition at 10 μM concentration)
"CC1(CCN2CCc3ccccc3C2)Cc2cc(Cl)ccc2C1=O (stereo not drawn) [Compound 2, 5-chloro-2-(2-(3,4-dihydroisoquinolin-2(1H)-yl)ethyl)-2-methyl-2,3-dihydro-1H-inden-1-one]",inhibition at 10 µM,[1],< 50%
same,Ki,"[2]; Binding affinity constant Ki, 5-HT2BR",174 nM
same,Ki,[3],185 nM
same,Ki,[4],1230 nM
same,inhibition at 10 µM,"[5]; read-out: Binding, NET: inhibition threshold class",< 50%
same,Fold higher affinity at the 5-HT7R than clozapine,[6],2 fold
same,Fold lower affinity at the 5-HT7R than AS 19,[6],about 4 fold
same,Ki,[6],2.24 nM
same,inhibition at 10 µM,"[8]; read-out: Binding, DAT: inhibition threshold class",< 50%
same,inhibition at 10 µM,"[9]; read-out: Binding, SERT: inhibition threshold class",< 50%
same,inhibition at 10 µM,[11],< 50%
same,Ki,"[12]; Binding affinity constant Ki, D4, [3H]N-Methylspiperone",1220 nM
same,Ki,"[13]; Binding affinity constant Ki, 5-HT2CR, [3H]Mesulergine",1740 nM
same,Ki,"[14]; Binding affinity constant Ki, 5-HT2AR",904 nM
same,Ki,[16]; [24],1720 nM
"CCOC(=O)C1(CCN2CCc3ccccc3C2)Cc2cc(Cl)ccc2C1=O (stereo not drawn) [Compound 3, ethyl 5-chloro-2-(2-(3,4-dihydroisoquinolin-2(1H)-yl)ethyl)-1-oxo-2,3-dihydro-1H-indene-2-carboxylate]",inhibition at 10 µM,[1],< 50%
same,Ki,[3],134 nM
same,Ki,[4],747 nM
same,"Binding, NET: inhibition threshold class",[5],MT (Missed threshold of 50% inhibition at 10 μM concentration)
same,Ki,[6],3.39 nM
same,"Binding, DAT: inhibition threshold class",[8],MT (Missed threshold of 50% inhibition at 10 μM concentration)
same,"Binding, SERT: inhibition threshold class",[9],MT (Missed threshold of 50% inhibition at 10 μM concentration)
same,inhibition at 10 µM,[11],< 50%
same,inhibition at 10 µM,"[12]; read-out: Binding, D4: inhibition threshold class",< 50%
same,Ki,[13],885 nM
same,Ki,[16]; [24],52 nM
"NCCc1c[nH]c2ccc(O)cc12 [Compound 5-HT, Serotonin, reference compound]",β-arrestin Hill,"[10]; agonist mode, Tango",3.4±0.4
same,cAMP Hill,[15],1.0±0.1
"Clc1ccc(-c2n[nH]c3c2CCNCC3)cc1 [Compound 7, 3-(4-chlorophenyl)-1,4,5,6,7,8-hexahydropyrazolo[3,4-d]azepine]",cAMP Emax %,[20],94.7%
same,cAMP pEC50,[20],5.1±0.1
same,EC50,[20]; read-out: cAMP EC50,7.79 µM
same,β-arrestin Emax %,[21],62.7%
same,β-arrestin pEC50,[21],6.8±0.2
same,Ki,[18],> 10000 nM
